Consider 13 molecules from ChEMBL document CHEMBL1914373, “Synthesis and biological evaluation of novel dimethyl[1,1'-biphenyl]-2,2'-dicarboxylate derivatives containing thiazolidine-2,4-dione for the treatment of concanavalin A-induced acute liver injury of BALB/c mice” (2011).

Activity calls are given as the source filed them. The rule behind the calls is not given here.

The subject of one experiment is RAW264.7. Briefly: Antiinflammatory activity in LPS-stimulated mouse RAW264.7 cells assessed as inhibition of LPS-induced NO production after 22 hrs by Griess reaction. In kind it is functional, cell-based. A digest of the protocol:
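RAW 264.7 macrophages grown in RPMI 1640, 37 °C, 5% CO2; seeded 1 × 10^4/well, cultured 24 h, then exposed to LPS with or without compounds at a range of concentrations for 22 h. Supernatant mixed 1:1 with Griess reagent, 10 min at room temperature, A540 read; nitrite quantified against sodium nitrite standards in RPMI 1640. Three independent experiments.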

Experiment [1] concerns Mus musculus. As to the kind of experiment: Antiinflammatory activity in ICR mouse assessed as reduction in carrageenan-induced paw edema at 50 mg/kg, po administered 30 mins before carrageenan challenge measured at 3 hr post challenge. In kind it is functional. On the set-up: scale not given: the % may be the effect or the level left.
For experiment [2], the system named is Mus musculus. Briefly: Hepatoprotective activity in BALB/c mouse hepatitis model assessed as reduction in concanavalin A-induced increase in serum ALT level at 50 mg/kg, […] relative to control. The note with it: route oral. In kind it is functional. On the set-up: scale not given: the % may be the effect or the level left.
Experiment [3] has as its system Rattus norvegicus. As to the kind of experiment: Hepatoprotective activity […] assessed as decrease in liver lesions at 50 mg/kg, po administered before concanavalin A challenge by hematoxylin and eosin staining-based histopathology analysis. The class given is functional, organism-based. On the set-up: dose 50 mg/kg.
The test system of experiment [4] is Rattus norvegicus. As to the kind of experiment: Hepatoprotective activity […] assessed as reduction in necrosis in liver lobules at 50 mg/kg, po administered before concanavalin A challenge by hematoxylin and eosin staining-based histopathology analysis. The class given is functional, organism-based. On the set-up: dose 50 mg/kg.
Experiment [5] deals with Rattus norvegicus. As to the kind of experiment: Hepatoprotective activity […] assessed as reduction in concanavalin A-induced inflammatory cells infiltration at 50 mg/kg, po administered before concanavalin A challenge by hematoxylin and eosin staining-based histopathology analysis. The class given is functional, organism-based. On the set-up: dose 50 mg/kg.
The test system of experiment [6] is Mus musculus. Briefly: Antiinflammatory activity in po dosed ICR mouse assessed as reduction in carrageenan-induced paw edema administered 30 mins before carrageenan challenge measured up to 5 hrs. In kind it is functional, organism-based.
For experiment [7], the system named is Mus musculus. Briefly: Hepatoprotective activity in BALB/c mouse hepatitis model assessed as reduction in concanavalin A-induced increase in serum AST level at 50 mg/kg, […] relative to control. In kind it is functional. On the set-up: scale not given: the % may be the effect or the level left. The note with it: route oral.

In the case of `COC(=O)c1cc(OC)c2c(c1-c1c(C(=O)Oc3cc(/C=C4/SC(=O)NC4=O)ccc3OC)cc(OC)c3c1OCO3)OCO2`, the inhibition entry in the experiment on RAW264.7 is “Active”.
With `COC(=O)c1cc(OC)c2c(c1-c1c(C(=O)Oc3ccccc3/C=C3/SC(=O)NC3=O)cc(OC)c3c1OCO3)OCO2`, the inhibition result in the experiment on RAW264.7 was “Active”.
With `COC(=O)c1cc(OC)c2c(c1-c1c(C(=O)Oc3ccc(/C=C4\SC(=O)NC4=O)cc3Br)cc(OC)c3c1OCO3)OCO2`, the inhibition entry in the experiment on RAW264.7 was “Active”.
The same measure, in the same setting: to `COC(=O)c1cc(OC)c2c(c1-c1c(C(=O)Oc3c(OC)cc(/C=C4\SC(=O)NC4=O)cc3OC)cc(OC)c3c1OCO3)OCO2` belongs “Active”; to `COC(=O)c1cc(OC)c2c(c1-c1c(C(=O)Oc3ccc(/C=C4\SC(=O)NC4=O)cc3OC)cc(OC)c3c1OCO3)OCO2`, “Active”.
Turning to `COC(=O)c1cc(OC)c2c(c1-c1c(C(=O)Oc3ccc(/C=C4\SC(=O)NC4=O)cc3)cc(OC)c3c1OCO3)OCO2`, the Activity in the experiment with Mus musculus [1] is 54.88%; in the experiment on Mus musculus [2], 94.96%; in the experiment on Mus musculus [6], “Dose-dependent effect”; in the experiment with Mus musculus [7] it was 69.12%. Moreover, the outcome in the experiment on Rattus norvegicus [3], with Rattus norvegicus [4] and in the experiment with Rattus norvegicus [5] was Active. Further, in the experiment with RAW264.7, the inhibition result is “Active”.
Consider `COC(=O)c1cc(OC)c2c(c1-c1c(C(=O)Oc3ccc(Cl)cc3/C=C3/SC(=O)NC3=O)cc(OC)c3c1OCO3)OCO2`, for which the inhibition result with RAW264.7 was “Dose-dependent effect”.
`COC(=O)c1cc(OC)c2c(c1-c1c(C(=O)Oc3c(Cl)cc(Cl)cc3/C=C3/SC(=O)NC3=O)cc(OC)c3c1OCO3)OCO2`: the inhibition entry in the experiment with RAW264.7 was “Active”.
Same read-out and setting: the same measure for `COC(=O)c1cc(OC)c2c(c1-c1c(C(=O)Oc3ccc(/C=C4\SC(=O)NC4=O)cc3F)cc(OC)c3c1OCO3)OCO2`: “Active”; for `CCOc1cc(/C=C2\SC(=O)NC2=O)ccc1OC(=O)c1cc(OC)c2c(c1-c1c(C(=O)OC)cc(OC)c3c1OCO3)OCO2`: “Active”; for `COC(=O)c1cc(OC)c2c(c1-c1c(C(=O)Oc3c(Br)cc(Br)cc3/C=C3/SC(=O)NC3=O)cc(OC)c3c1OCO3)OCO2`: “Active”.
The same measure, in the same setting: to `COC(=O)c1cc(OC)c2c(c1-c1c(C(=O)Oc3cccc(/C=C4/SC(=O)NC4=O)c3)cc(OC)c3c1OCO3)OCO2` belongs “Active”.
`COC(=O)c1cc(OC)c2c(c1-c1c(C(=O)OC)cc(OC)c3c1OCO3)OCO2` [BIFENDATE]: the Activity came out at 20.98% in the experiment on Mus musculus [1], 44.58% in the experiment on Mus musculus [2] and 50.62% in the experiment on Mus musculus [7].
